Reference: ChEMBL document CHEMBL3860044, “The Rational Design, Synthesis, and Antimicrobial Properties of Thiophene Derivatives That Inhibit Bacterial Histidine Kinases” (J Med Chem, 2016)
Values after ≈ are worked out from the molar mass of the structure shown. Active and inactive are the calls of the source. The rule behind the calls is not given here.

How the values were obtained:
Listeria monocytogenes = experiment: Antimicrobial activity against Listeria monocytogenes 10403S after 20 hrs by two fold serial broth dilution method; type: functional
How it was run: (§1)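 2-fold serial broth dilution per CLSI in LB, BHI or THB; inoculum (3–7) × 10⁵ cfu/mL; compound 0.5 to 128 µg/mL; 20 h at 37 °C. MIC taken as lowest concentration with no visible growth. For MBC (>99.99% kill), 10 µL from wells without growth spotted on agar; read next day as spots with fewer than 5 colonies.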

Staphylococcus aureus [1] = experiment: Bactericidal activity against methicillin-resistant Staphylococcus aureus USA300 TCH1516 after 20 hrs by two fold serial broth dilution method; type: functional, USA300_TCH1516
How it was run: (§2)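 Two-fold serial broth dilution per CLSI in LB, BHI or THB broth, (3–7) × 10⁵ cfu/mL per well, compound 0.5 to 128 µg/mL, 20 h at 37 °C. MIC is the lowest concentration with no growth. For MBC (>99.99% kill), 10 µL from wells without growth are spotted on agar and read the next day as spots with fewer than 5 colonies.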

Escherichia coli [2] = experiment: Bactericidal activity against Escherichia coli MG1655 after 20 hrs by two fold serial broth dilution method; type: functional, K-12 substr. MG1655; how it was run: as §2
[3] = Bactericidal activity against Streptococcus pyogenes M1 GAS 5448 after 20 hrs by two fold serial broth dilution method; type: functional; how it was run: as §1
Escherichia coli [4] = experiment: Antimicrobial activity against Escherichia coli MG1655 after 20 hrs by two fold serial broth dilution method; type: functional; settings: K-12 substr. MG1655, 20 h; how it was run: as §2
Bacillus anthracis = experiment: Bactericidal activity against Bacillus anthracis 34F2 after 20 hrs by two fold serial broth dilution method; type: functional; how it was run: as §2
[5] = Inhibition of Enterococcus faecalis Hexa-his-tagged IreK autophosphorylation expressed in Escherichia coli BL21(DE3) preincubated for 5 mins followed by [gamma-32P] ATP addition measured after 15 mins by SDS-PAGE based phosphor imaging method
How it was run: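 His6-IreK expressed in E. coli BL21(DE3) with IPTG at 16 °C and purified by Ni-NTA. Autophosphorylation run as for the histidine kinases: 0.5 µM kinase, 2.5 µM ATP with [γ-32P]ATP, compound 0–800 µM added before ATP.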

Bacillus subtilis [6] = experiment: Inhibition of Bacillus subtilis cytoplasmic Walk CA domain (204 to 612 residues) autophosphorylation at 1 mM preincubated for 5 mins followed by [gamma-32P] ATP addition measured after 3 mins by SDS-PAGE based phosphor imaging method
How it was run: (§3)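 Screen used cytoplasmic WalK fragments. 2 µM kinase in Epps buffer pH 8.5 with 20 mM MgCl2, 0.1 mM EDTA and 5% glycerol. Compound at 1 mM final in 10% DMSO, added 5 min before ATP (1 mM final including [γ-32P]ATP). Stopped with SDS loading buffer, run on SDS-PAGE, read by phosphorimaging.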

Escherichia coli [7] = experiment: Inhibition of histidine kinase in cephalosporin-resistant Escherichia coli isolate ARS 108 harboring extended spectrum beta lactamase assessed as adjuvant activity for restoration of cefotaxime induced antibacterial activity by measuring cefotaxime MIC at 50 ug/ml by broth microdilution method (reference value: >16 ug/ml)
How it was run: (§4)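 Clinical resistant isolates and quality control strains (S. aureus ATCC 29213, E. coli ATCC 25922) are tested by EUCAST broth microdilution with a 10⁶ bacteria/mL inoculum, in triplicate, with or without a fixed adjuvant concentration. For MBC, the MIC dilution and at least two more concentrated dilutions are plated and CFU/mL counted.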

[8] = Inhibition of Escherichia coli DNA gyrase supercoiling activity using relaxed pUC19 DNA as substrate after 30 mins by agarose gel electrophoresis
How it was run: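 E. coli gyrase (1 U) with 75 ng relaxed pUC19 in kit buffer with 2% DMSO. Compound at 6.25–800 µM final, ciprofloxacin as control. Incubated 30 min at 37 °C, stopped with loading dye, supercoiling read by agarose gel electrophoresis.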

Bacillus subtilis [9] = experiment: Inhibition of Bacillus subtilis cytoplasmic Walk CA domain (272 to 612 residues) autophosphorylation at 1 mM preincubated for 5 mins followed by [gamma-32P] ATP addition measured after 3 mins by SDS-PAGE based phosphor imaging method; how it was run: as §3
[10] = Inhibition of Bacillus subtilis JH642 Hexa-his-tagged ResE cytoplasmic domain (203 to 589 residues) autophosphorylation expressed in Escherichia coli BL21(DE3) preincubated for 5 mins followed by [gamma-32P] ATP addition measured after 8 to 60 mins by SDS-PAGE based phosphor imaging method; parameters: species or system Bacillus subtilis subsp. subtilis str. JH642
How it was run: (§5)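 His6-ResE purified by Ni-NTA after IPTG induction (1 mM, 16 °C). For IC50: 0.5 µM kinase in Epps pH 8.5, MgCl2, EDTA, glycerol buffer; compound 0–800 µM (two-fold steps), DMSO held constant, 5 min before ATP at 2.5 µM final, cold:hot ratio 1:10. Stopped with SDS loading buffer after 8 min; SDS-PAGE, phosphorimaging, densitometry.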

[11] = Bactericidal activity against Salmonella enterica 14028S after 20 hrs by two fold serial broth dilution method; type: functional; how it was run: as §2
[12] = Inhibition of Bacillus subtilis JH642 Hexa-his-tagged PhoR cytoplasmic domain (186 to 589 residues) autophosphorylation expressed in Escherichia coli BL21(DE3) preincubated for 5 mins followed by [gamma-32P] ATP addition measured after 8 to 60 mins by SDS-PAGE based phosphor imaging method; parameters: species or system Bacillus subtilis subsp. subtilis str. JH642
How it was run: as §5, with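 “His6-PhoR purified” for “His6-ResE purified”, “ratio 1:1.” for “ratio 1:10.”, “after 60” for “after 8”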

Staphylococcus aureus [13] = experiment: (§6) Inhibition of histidine kinase in methicillin-resistant Staphylococcus aureus isolate C1BP13 assessed as adjuvant activity for restoration of penicillin G induced antibacterial activity by measuring penicillin G MIC at 50 ug/ml by broth microdilution method (reference value: >8 ug/ml); how it was run: as §4
Staphylococcus aureus [14] = experiment: as §6, with “penicillin G-resistant/penicillinase producing” for “methicillin-resistant”, “C1P15” for “C1BP13”, “bactericidal” for “antibacterial”, “MBC” for “MIC”; how it was run: as §4
Staphylococcus aureus [15] = experiment: Inhibition of histidine kinase in methicillin-resistant Staphylococcus aureus isolate C1BP13 assessed as adjuvant activity for restoration of cloxacillin induced antibacterial activity by measuring cloxacillin MIC at 50 ug/ml by broth microdilution method (reference value: >8 ug/ml); how it was run: as §4
[16] = Antimicrobial activity against Bacillus subtilis JH642 after 20 hrs by two fold serial broth dilution method; type: functional, Bacillus subtilis subsp. subtilis str. JH642; how it was run: as §2
[17] = Antimicrobial activity against Streptococcus pyogenes M1 GAS 5448 after 20 hrs by two fold serial broth dilution method; type: functional; settings: Streptococcus pyogenes, 5448, 20 h; how it was run: as §1
Staphylococcus aureus [18] = experiment: Antimicrobial activity against methicillin-resistant Staphylococcus aureus USA300 TCH1516 after 20 hrs by two fold serial broth dilution method; type: functional; settings: USA300_TCH1516, 20 h; how it was run: as §2
Enterococcus faecalis = experiment: Antimicrobial activity against Enterococcus faecalis V583 after 20 hrs by two fold serial broth dilution method; type: functional; settings: V583, 20 h; how it was run: as §1
[19] = Bactericidal activity against Bacillus subtilis JH642 after 20 hrs by two fold serial broth dilution method; type: functional, Bacillus subtilis subsp. subtilis str. JH642; how it was run: as §1
Staphylococcus aureus [20] = experiment: Inhibition of histidine kinase in methicillin-resistant Staphylococcus aureus isolate C1BP13 assessed as adjuvant activity for restoration of cloxacillin induced bactericidal activity by measuring cloxacillin MBC at 50 ug/ml by broth microdilution method (reference value: >8 ug/ml); how it was run: as §4

O=[N+]([O-])c1ccc(-c2ccccc2O)s1
MIC (Listeria monocytogenes): 10 µg/mL (≈ 45.2 µM) | MBC99.99 (Staphylococcus aureus [1]): 32 µg/mL (≈ 145 µM) | MBC99.99 (Escherichia coli [2]): 32 µg/mL (≈ 145 µM) | MBC99.99 [3]: 32 µg/mL (≈ 145 µM) | MIC (Escherichia coli [4]): 32 µg/mL (≈ 145 µM) | MBC99.99 (Bacillus anthracis): 16 µg/mL (≈ 72.3 µM) | IC50 [5]: > 800 µM | inhibition (Bacillus subtilis [6]): Active | MIC (Escherichia coli [7]): 0.03 µg/mL | IC50 [8]: ≥ 400 µM | inhibition (Bacillus subtilis [9]): Active | IC50 [10]: 124 µM | MBC99.99 [11]: 32 µg/mL (≈ 145 µM) | IC50 [12]: 123 µM | MIC (Staphylococcus aureus [13]): < 0.015 µg/mL | MBC (Staphylococcus aureus [14]): 2 µg/mL | MIC (Staphylococcus aureus [15]): < 0.015 µg/mL | MIC [16]: 7 µg/mL (≈ 31.6 µM) | MIC [17]: 10 µg/mL (≈ 45.2 µM) | MIC (Staphylococcus aureus [18]): 16 µg/mL (≈ 72.3 µM) | MIC (Enterococcus faecalis): 32 µg/mL (≈ 145 µM) | MBC99.99 [19]: 10 µg/mL (≈ 45.2 µM) | MBC (Staphylococcus aureus [20]): > 8 µg/mL
